Source: PubChem
An excerpt weighted towards active compounds, which were near 1.3% of everything screened.
HKDC1 inh: HKDC1 hexokinase inhibitors, primary screen, biochemical, fluorescence, uHTS; Q2TB90; recombinant HKDC1, G6PDH/diaphorase resazurin coupled fluorescence; inhibition, % at 20 µM; actives 0.16% (n = 340,000); AID 493160, 2011;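 active = inhibition above about 35% when tested at 20 µM, limit read from the data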;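 note: plate controls were DMSO wells with enzyme for no effect and DMSO wells lacking enzyme for full effect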
Target sequence (Q2TB90 whole entry, looked up): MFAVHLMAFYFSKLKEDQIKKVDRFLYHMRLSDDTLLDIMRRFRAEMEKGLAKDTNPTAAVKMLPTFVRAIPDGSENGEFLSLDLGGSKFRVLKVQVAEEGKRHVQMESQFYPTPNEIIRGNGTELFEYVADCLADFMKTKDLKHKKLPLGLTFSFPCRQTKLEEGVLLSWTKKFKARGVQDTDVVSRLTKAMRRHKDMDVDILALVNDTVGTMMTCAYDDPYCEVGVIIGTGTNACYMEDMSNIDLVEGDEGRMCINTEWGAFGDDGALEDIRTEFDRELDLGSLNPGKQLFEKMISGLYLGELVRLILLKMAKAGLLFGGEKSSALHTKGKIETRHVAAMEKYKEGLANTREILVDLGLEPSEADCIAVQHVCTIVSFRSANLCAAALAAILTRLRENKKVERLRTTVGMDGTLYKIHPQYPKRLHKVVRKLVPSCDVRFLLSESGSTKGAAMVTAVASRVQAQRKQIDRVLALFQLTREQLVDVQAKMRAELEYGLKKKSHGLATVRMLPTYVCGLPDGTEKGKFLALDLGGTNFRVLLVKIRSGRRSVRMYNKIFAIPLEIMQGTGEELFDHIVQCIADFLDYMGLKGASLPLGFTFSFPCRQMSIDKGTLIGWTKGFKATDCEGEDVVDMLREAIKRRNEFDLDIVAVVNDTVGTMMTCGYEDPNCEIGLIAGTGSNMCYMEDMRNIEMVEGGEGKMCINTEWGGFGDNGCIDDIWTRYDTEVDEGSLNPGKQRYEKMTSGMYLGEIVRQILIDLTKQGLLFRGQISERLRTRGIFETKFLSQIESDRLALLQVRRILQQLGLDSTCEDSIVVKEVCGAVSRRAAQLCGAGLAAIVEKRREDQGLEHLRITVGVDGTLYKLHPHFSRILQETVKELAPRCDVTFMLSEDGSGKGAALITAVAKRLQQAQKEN
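test system = in-house recombinant HK5 (HKDC1) enzyme | amount = HKDC1 at 5 µg/mL | control set = DMSO-enzyme wells negative, buffer-substituted wells positive | compound = one dose of 20 µM, 1% DMSO | schedule = reaction time 90 min, room temperature, protected from light | technique = resorufin fluorescence at 613 nm | reagent = glucose with 1 mM ATP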
Diaph inh CS: diaphorase inhibitors and chemical oxidizers, primary screen, counter-screen for diaphorase-coupled primary assays, biochemical, uHTS, resorufin fluorescence. inhibition, % at 20 µM. diaphorase resazurin-to-resorufin fluorescence, NADH, 16 min; bacterial (C. kluyveri) enzyme, not human. actives 0.69% (n = 190,000);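 active = primary screen inhibition at 20 µM above a set limit, cut at about 50% in these data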;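 note: plate controls were DMSO with full reaction for no effect and wells lacking NADH for full effect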
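System: Diaphorase enzyme from Clostridium kluyveri | Amount: Enzyme working solution with 0.14 U/mL diaphorase | Benchmarks: No-NADH positive control and DMSO neutral control | Signal: Fluorescence of resorufin formed from resazurin, Ex 544/Em 590 nm | Schedule: 16-min room-temperature incubation before reading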
G6PDH CS: L. mesenteroides G6PDH inhibitors, counter-screen for G6PDH-coupled screening assays, biochemical, Leuconostoc mesenteroides enzyme. Purified L. mesenteroides G6PDH, diaphorase/resazurin coupled fluorescence, 45 min. actives 0.12% (n = 200,000). AID 1020, 2008. inhibition, % at 5 µM. glucose-6-phosphate dehydrogenase [Leuconostoc mesenteroides]; in the data active = inhibition above about 50%
PfG6PD inh: PfG6PD enzyme inhibitors, primary screen, biochemical, fluorescence intensity, uHTS; inhibition, % at 20 µM; actives 0.78% (n = 350,000); PfGluPho enzyme, NADPH resazurin-diaphorase fluorescence; glucose-6-phosphate dehydrogenase-6-phosphogluconolactonase (Plasmodium falciparum 3D7);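 active = inhibition reaching at least a set limit at 20 µM in the primary screen, cut at about 59% in these data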;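 note: 0% = DMSO wells with substrate and 100% = DMSO wells lacking glucose-6-phosphate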
PfGluPho conf: PfG6PD inhibitors, hit retest, confirmation, biochemical, fluorescence intensity, single concentration. shares compounds with PfG6PD inh. recombinant PfGluPho, NADPH-diaphorase-resazurin fluorescence. inhibition, % at 20 µM. actives 34% (n = 2,400). AID 504753, 2011;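 active = inhibition of at least 50% at 20 µM in any single replicate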;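 note: 0% = DMSO with substrate and 100% = DMSO lacking glucose-6-phosphate substrate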
Diaph ctr 10uM: diaphorase inhibitors and chemical oxidizers, confirmation, counter-screen for P. falciparum G6PD inhibitor project, biochemical, fluorescence intensity, 10 µM NADPH; shares compounds with PfG6PD inh; diaphorase-coupled resazurin reduction, NADPH 10 uM; inhibition, % at 20 µM; actives 39% (n = 820); AID 504862, 2011;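 active = average inhibition reaching 50% or more with the compound at 20 µM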;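 note: resorufin red fluorescence formed as diaphorase reduces resazurin using NADPH; 0% = DMSO with enzyme and 100% = DMSO without enzyme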
Diaphorase 30uM: diaphorase inhibitors and chemical oxidizers, confirmation, counter-screen for P. falciparum G6PD inhibitor project, biochemical, fluorescence intensity, 30 µM NADPH | Diaphorase/resazurin coupled assay, resorufin fluorescence | shares compounds with PfG6PD inh | inhibition, % at 20 µM | actives 29% (n = 820);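 active = inhibition averaging 50% or more, tested at 20 µM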;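 note: 0% = DMSO with enzyme and 100% = DMSO wells lacking diaphorase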
An asterisk follows results filed as active; · = not tested or not shown.

SMILES | HKDC1 inh | Diaph inh CS | G6PDH CS | PfG6PD inh | PfGluPho conf | others
COc1cccc(-n2sc3c(c2=S)-c2cc(OC)ccc2NC3(C)C)c1 | 2.0 | 28.3 | 5.0 | 23.1 | ·
COc1ccccc1/C=N/NC(=O)CC(=O)Nc1ccc(Cl)c(Cl)c1 | 4.9 | 26.1 | -2.3 | 106.3* | 43.7
c1ccc2c(c1)CCN(c1nc3cc4c(cc3s1)OCCO4)C2 | 9.3 | 4.4 | -6.2 | 64.1* | 18.2
Cc1ccc(S(=O)(=O)N2CCOCC2)cc1NC(=O)COC(=O)C1(C)CC1(Cl)Cl (configuration not stated) | 2.8 | · | · | -5.7 | ·
CC/C(=N/N=C(/CC)c1ccc(O)cc1)c1ccc(O)cc1 | -0.8 | · | · | 1.9 | ·
COc1cc(/C(O)=C(\C#N)c2nc3ccccc3[nH]2)cc(OC)c1OC | 11.4 | · | · | -22.4 | ·
Clc1ccc2nc(-c3ccc4c(c3)OCO4)cn2c1 | -4.6 | 7.4 | 8.6 | 73.2* | 50.3* | Diaph ctr 10uM=17.0;Diaphorase 30uM=19.1
O=C(C1=C(O)C(=O)N(CCN2CCOCC2)C1c1cccc(F)c1)c1cc2ccccc2o1 (configuration not stated) | 2.0 | · | · | -40.4 | ·
O=C(CSc1ccc(Br)cc1)Nc1ccccc1N1CCOCC1 | -3.2 | · | · | 6.5 | ·
Cc1cccc(C(=O)Nc2ccc(C(=O)c3ccccc3)cc2)c1 | -0.2 | · | · | 63.1* | 6.1
COc1cc(/C=N/NC(=S)Nc2cccc(S(=O)(=O)N(C)C)c2)cc(OC)c1O | 15.5 | 33.8 | -35.6 | 1.4 | ·
CC(C1=C(CCN(C)C)Cc2ccccc21)c1ccccn1 (configuration not stated) | -2.3 | · | · | 6.9 | ·
O=C(N/N=C/c1cc2c(cc1[N+](=O)[O-])OCO2)c1ccccn1 | -1.1 | · | · | 72.3* | 20.1
Fc1cccc(C[n+]2csc3ccccc32)c1 | -1.3 | 19.5 | 7.7 | 54.7 | ·
COc1ccc2nc3ccccc3nc2c1N | 17.3 | · | · | 70.5* | 13.6
Cc1cccc(NC(=O)CN2C(=O)S/C(=C\c3ccc(O)c([N+](=O)[O-])c3)C2=O)c1 | 4.2 | 15.0 | -8.8 | 11.0 | ·
COc1ccccc1CNC(=O)CN1C(=O)NC2(CCCC2)C1=O | 0.3 | · | · | -17.1 | ·
CCC1(C)Cc2c(sc3nnn(CC(=O)Nc4ccccc4)c(=O)c23)CO1 (configuration not stated) | -4.6 | 17.3 | 4.9 | 8.4 | ·
CCCn1c(=N)n(CC(=O)c2ccc([N+](=O)[O-])cc2)c2ccccc21 | 2.6 | 4.0 | -5.5 | 72.8* | -21.7
Cc1cccn2c(=O)c3cc(C(=O)NC4CCCC4)c(=N)n(CCc4ccccc4)c3nc12 | -9.5 | · | · | 9.3 | ·
Cc1cc(C)nc(/N=C(\N)Nc2ccccc2-c2ccccc2)n1 | -10.1 | 6.0 | 12.2 | 71.8* | 55.3* | Diaph ctr 10uM=52.1*;Diaphorase 30uM=43.9
Cc1ccc(C2=CSC3=NCCN23)c(C)c1 | -6.2 | 2.5 | 2.7 | 62.5* | 24.1
O=C(c1cccc(C(=O)N2CCN(c3ncccn3)CC2)c1)N1CCN(c2ncccn2)CC1 | -5.2 | 8.6 | 0.6 | 3.7 | ·
Cc1cc2[nH]c3c4ccccc4nc(C)c3c2cc1C | 3.8 | · | · | 75.0* | 7.6
Oc1ccc(N2CCN(c3ccnc4cc(Cl)ccc34)CC2)cc1 | 3.4 | · | · | 66.1* | -5.5
SMILES | HKDC1 inh | Diaph inh CS | G6PDH CS | PfG6PD inh | PfGluPho conf | others
O=C(NCCc1ccccc1)c1ccc2nc(-c3ccco3)c(-c3ccco3)nc2c1 | 22.4 | 49.3 | 24.9 | 59.6* | 29.8
Cn1nc(C(C)(C)C)cc1C(=O)NCc1ccc2c(c1)OCO2 | -0.1 | · | · | -1.0 | ·
CC1CCCCC1NC(=O)CNC(=O)c1ccco1 (configuration not stated) | -5.3 | · | · | 2.4 | ·
CCCCC(NC(=O)Cc1c(C)c2cc3c(C)c(C)oc3c(C)c2oc1=O)C(=O)O (configuration not stated) | 2.3 | · | · | -25.5 | ·
COc1ccc(F)cc1S(=O)(=O)Nc1ccc(C)cc1 | -6.2 | -1.6 | -4.9 | 63.4* | 36.8
CN1CCN(C(=S)C(=O)Nc2ccc(Br)cc2)CC1 | -8.7 | 8.7 | 10.1 | 81.1* | 74.1* | Diaph ctr 10uM=-8.6;Diaphorase 30uM=-3.8
CN(C)c1ccc(C=c2c3ccccc3n3c2cc(-c2ccc(Cl)cc2)[n+]3C)cc1 | 17.9 | · | · | 55.3 | ·
CCNC(=O)NC(=O)COC(=O)c1ccccc1SCC(=O)NC(=O)NCC | -1.4 | 7.4 | 10.9 | 59.4* | 32.3
Cc1nnc(SCC(=O)Nc2sc3c(c2C(N)=O)CCC(C)C3)[nH]c1=O (configuration not stated) | 0.2 | · | · | 3.6 | ·
NS(=O)(=O)c1ccc(Nc2nc(-c3ccc(O)cc3O)cs2)cc1 | -9.0 | 22.8 | 20.3 | 69.0* | -1.8
CCc1cc[n+](C2=C([O-])c3ccccc3C(=O)/C2=N\S(=O)(=O)c2cccs2)cc1 | 26.5 | 20.7 | 50.8* | 95.3* | 72.3* | Diaph ctr 10uM=65.8*;Diaphorase 30uM=74.8*
Nc1nc(SCC(=O)Nc2ccccc2Sc2ccc(Cl)cc2)n[nH]1 | 1.2 | 14.8 | 7.9 | 110.0* | 77.4* | Diaph ctr 10uM=73.0*;Diaphorase 30uM=54.4*
COc1ccc(CC2=CC(=O)c3ccccc3C2=O)cc1 | 29.2 | · | · | 85.2* | 8.8
Cc1ccccc1C(=O)N/N=C/c1ccc([N+](=O)[O-])s1 | 10.1 | 2.4 | 7.6 | 35.1 | ·
CC1(c2ccc3c(c2)OCCO3)NC(=O)N(CC(=O)Nc2ccccc2SCC#N)C1=O (configuration not stated) | -0.1 | · | · | 2.8 | ·
O=C(COc1ccc(F)cc1)Nc1nc(-c2cccnc2)cs1 | · | · | · | 3.8 | ·
O=c1c2cc(F)ccc2sn1-c1ccccc1Cl | · | · | · | 123.2* | 109.8* | Diaph ctr 10uM=-33.0;Diaphorase 30uM=1.6
O=[N+]([O-])c1ccc2nc(-c3ccc(Cl)cc3)n(OCc3ccccc3)c2c1 | 7.8 | 8.6 | 1.6 | 121.6* | -1.1
CCOc1ccc2ccccc2c1/C=N/NC(=O)c1ccncc1 | -6.3 | · | · | 72.3* | 66.4* | Diaph ctr 10uM=60.8*;Diaphorase 30uM=47.0
COc1cc(NC(=O)CN(C)S(=O)(=O)c2ccc(C)cc2)cc(OC)c1 | 0.8 | 5.0 | 5.3 | 2.3 | ·
O=c1c2cn[nH]c2[nH]c(=S)n1-c1ccccc1 | -1.9 | 60.6* | 7.3 | 59.5* | 0.1
O=C(CN1CCCc2ccccc21)N/N=C/c1ccccc1 | -4.5 | 15.8 | -9.4 | 20.5 | ·
CCc1c(C)nc2cc(-c3ccc(OC)c(OC)c3)nn2c1NCC1CC1 | 1.1 | 3.9 | -1.4 | 61.9* | 5.9
CCNc1cc(S(=O)(=O)C(F)(F)F)ccc1N | 9.4 | 9.8 | 3.9 | 71.7* | 41.8
O=P1(NC2CCCC2)OCC2(CO1)COP(=O)(NC1CCCC1)OC2 (configuration not stated) | -4.2 | · | · | 8.1 | ·
